Experimental data from ChEMBL document CHEMBL1800010, “Design, synthesis, and pharmacological activity of nonallergenic pyrazolone-type antipyretic analgesics” (J Med Chem, 2010).
Active and inactive are the calls of the source.

Columns and labels:
Liver microsomes [1] = test: Metabolic stability in rat liver microsomes assessed as hydroxymethylpyrine formation per mg of protein after 20 mins by HPLC analysis; type: ADME, Microsome
Summary of the method: (§1)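 Rat liver microsomes prepared by 9000g then 105000g centrifugation in 1.15% KCl, protein by Lowry. Incubation: 2 μmol substrate, 10 μmol NADPH, Na2S2O5 and microsomes (2-2.5 mg protein) in 2 mL 0.1 M K/Na phosphate, pH 7.4, 37 °C, 20 min. Stopped with TCA. Metabolites measured by C18 HPLC at 254 nm against authentic standards.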

Rattus norvegicus [2] = test: Drug excretion in rat urine assessed as hydroxymethylpyrine formation at 100 mg/kg, po measured after 24 hrs by HPLC analysis; type: ADME, organism-based; parameters: dose 100 mg/kg, route oral; settings: in vivo
Summary of the method: (§2)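 Single oral dose of 100 mg/kg to rats, with urine collected for 24 h. 1 mL urine was incubated with β-glucuronidase/sulphatase and Na2S2O5 in 0.1 M acetate, pH 4.5, at 37 °C for 24 h. Phenacetin internal standard added, then chloroform/methanol 9:1 extraction. Analyzed by C18 HPLC (acetate pH 6.6/acetonitrile 85:15, 254 nm) against authentic standards. Mean ± SEM, n=4.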

Rattus norvegicus [3] = test: Drug excretion in rat urine assessed as hydroxyantipyrine formation at 100 mg/kg, po measured after 24 hrs by HPLC analysis; type: ADME, organism-based; parameters: dose 100 mg/kg, route oral; settings: in vivo; summary of the method: as §2
Liver microsomes [4] = test: Metabolic stability in rat liver microsomes assessed as hydroxyantipyrine formation per mg of protein after 20 mins by HPLC analysis; type: ADME, Microsome; summary of the method: as §1
Liver microsomes [5] = test: Metabolic stability in rat liver microsomes assessed as norantipyrine formation per mg of protein after 20 mins by HPLC analysis; type: ADME, Microsome; summary of the method: as §1
Rattus norvegicus [6] = test: Antipyretic activity against IL-1beta-induced hyperthermia in rat assessed as change in rectal temperature at 100 mg/kg, po measured after 2 hrs
[7] = Drug excretion in rat urine at 100 mg/kg, po measured after 24 hrs by HPLC analysis; type: ADME, organism-based; parameters: dose 100 mg/kg, route oral; settings: read-out: Activity; summary of the method: as §2
Cavia porcellus = species on record: Cavia porcellus; test: Antigenicity in guinea pig assessed as erythema in abdomen id measured after 24 hrs by skin reaction assay; settings: in vivo, other
Rattus norvegicus [8] = test: Drug excretion in rat urine assessed as norantipyrine formation at 100 mg/kg, po measured after 24 hrs by HPLC analysis; type: ADME, organism-based; parameters: dose 100 mg/kg, route oral; settings: in vivo; summary of the method: as §2
Rattus norvegicus [9] = test: Antinociceptive activity in rat assessed as suppression of carrageenan-induced nociception in right hind paw at 100 mg/kg, po measured after 1 hr; type: functional, organism-based; parameters: dose 100 mg/kg
Summary of the method: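 Randall–Selitto paw pressure test in rats. Hyperalgesia induced by intraplantar injection of 0.1 mL carrageenin (10 mg/mL) into the right hindpaw, with oral dosing immediately afterward. Pressure rose at 16 g/s to squeak or struggle, cutoff 250 g. Baseline was the mean of the last four stable of 6-8 readings. Results given as % of baseline threshold, mean ± SEM, n=4.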

Liver microsomes [10] = test: Metabolic stability in rat liver microsomes assessed as increase in […] products after 20 mins by HPLC analysis; type: ADME, Microsome; summary of the method: as §1
Rattus norvegicus [11] = test: Antipyretic activity against IL-1beta-induced hyperthermia in rat assessed as change in rectal temperature at 50 mg/kg, po measured after 2 hrs
Rattus norvegicus [12] = test: Drug excretion in rat urine assessed as norantipyrine formation at 100 mg/kg, po measured after 24 hrs by HPLC analysis; settings: in vivo, BLD = below limit of detection
Rattus norvegicus [13] = species on record: Rattus norvegicus; test: Antipyretic activity against IL-1beta-induced hyperthermia in rat assessed as change in rectal temperature measured after 2 hrs; type: functional, organism-based
Summary of the method: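 Rats fitted with a guide cannula into the lateral ventricle. Fever induced by icv IL-1β (200 units/rat) in PBS pH 7.5. Compound given orally immediately after IL-1β at 10-100 mg/kg. Rectal temperature read by thermoelectric probe at 7 cm depth, after 3 days of adaptation, at 2 h intervals. ΔT_rec = T − T₀. Mean ± SEM, four rats.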

Rattus norvegicus [14] = test: Antinociceptive activity in rat assessed as suppression of carrageenan-induced nociception in right hind paw at 2 mg/kg, po measured after 1 hr; type: functional, organism-based; parameters: dose 2 mg/kg
Summary of the method: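 Rat Randall-Selitto paw pressure test. Hyperalgesia induced by intraplantar injection of 0.1 mL carrageenin (10 mg/mL) into the right hindpaw. Drug given orally immediately after. Pressure applied at 16 g/s with a 250 g cutoff; threshold taken at squeaking/struggling. Baseline is the mean of the last four stable readings. Expressed as % of control threshold; mean ± SEM, n=4 rats.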

Cc1cc(=O)n(-c2ccccc2)n1C [ANTIPYRINE]
Activity (Liver microsomes [1]): 40 nmol
Activity (Rattus norvegicus [2]): 2%
Activity (Rattus norvegicus [3]): 2%
Activity (Liver microsomes [4]): 40 nmol
Activity (Liver microsomes [5]): 27 nmol
Activity (Rattus norvegicus [6]): Active
dose excreted at 24 h [7]: 2%
Activity (Cavia porcellus): Toxic
Activity (Rattus norvegicus [8]): 2%
Activity (Rattus norvegicus [9]): Active
Stability (Liver microsomes [10]): Unstable

Cc1cc(=O)n(-c2ccccc2)n1-c1ccccc1
Activity (Rattus norvegicus [11]): Active
Activity (Rattus norvegicus [2]; BLD = below limit of detection): BLD
Activity (Rattus norvegicus [12]): BLD
Activity (Liver microsomes [5]): < 0.1 nmol
Activity (Rattus norvegicus [13]): Dose-dependent effect
Activity (Cavia porcellus): Non-toxic
Activity (Rattus norvegicus [8]; BLD = below limit of detection): BLD
Activity (Rattus norvegicus [9]): Active

Cc1cc(=O)n(-c2ccccc2)n1CC(F)(F)F
Activity (Rattus norvegicus [11]): Active
Activity (Rattus norvegicus [2]; BLD = below limit of detection): BLD
Activity (Rattus norvegicus [12]): BLD
Activity (Liver microsomes [5]): < 0.1 nmol
Activity (Rattus norvegicus [13]): Dose-dependent effect
Activity (Cavia porcellus): Non-toxic
Activity (Rattus norvegicus [8]; BLD = below limit of detection): BLD
Activity (Rattus norvegicus [9]): Active

Cc1cc(=O)n(-c2ccccc2)n1C(C)(C)C
Activity (Rattus norvegicus [11]): Active
Activity (Rattus norvegicus [2]; BLD = below limit of detection): BLD
Activity (Rattus norvegicus [12]): BLD
Activity (Liver microsomes [5]): < 0.1 nmol
Activity (Rattus norvegicus [13]): Dose-dependent effect
Activity (Cavia porcellus): Non-toxic
Activity (Rattus norvegicus [8]; BLD = below limit of detection): BLD
Activity (Rattus norvegicus [9]): Active

COc1ccc2c(c1)c(CC(=O)O)c(C)n2C(=O)c1ccc(Cl)cc1
Activity (Rattus norvegicus [14]): Active

Cc1cccc(Nc2ccccc2C(=O)O)c1C
Activity (Rattus norvegicus [6]): Active
